Assay results gathered from unrelated publications.
Compare with care: the assays were run in different laboratories.
RPS6KA5: Ribosomal protein S6 kinase alpha-5 (RPS6KA5, Homo sapiens, UniProt O75582)
RPS6KA5 N-terminal kinase domain: Ribosomal protein S6 kinase alpha-5, N-terminal kinase domain (RPS6KA5, Homo sapiens, UniProt O75582)
RPS6KA5 C-terminal kinase domain: Ribosomal protein S6 kinase alpha-5, C-terminal kinase domain (RPS6KA5, Homo sapiens, UniProt O75582)

| Structure (SMILES) | target | assay | setting | measurement | result |
| --- | --- | --- | --- | --- | --- |
| Oc1cccc(-c2nc(N3CCOCC3)c3oc4ncccc4c3n2)c1 | RPS6KA5 | enzyme activity, inhibitor | 10 µM | remaining activity | 105% |
| N#CCCc1ccc2c(c1)-c1[nH]c3ccc([N+](=O)[O-])cc3c1CC(=O)N2 | RPS6KA5 | cell-free assay | 0.5 µM | remaining signal | 94.2% |
| CCC(=N\O)/C(C)=C/c1ccc(F)cc1 | RPS6KA5 N-terminal kinase domain | cell-free assay, competition with immobilised ligand | 1 µM | remaining binding | 100% |
| O=C1Nc2ccc(Cl)cc2C1=Cc1cc(Cl)c(O)c(Cl)c1 | RPS6KA5 | cell-free assay | 0.5 µM | remaining signal | 86.1% |
| CCN(CC)c1ccc(C2=NNC(=O)CC2C)cc1[N+](=O)[O-] (stereo not drawn) | RPS6KA5 | enzyme activity, inhibitor | 10 µM | remaining activity | 83% |
| FC(F)c1nc2ccccc2n1-c1nc(N2CCOCC2)nc(N2CCOCC2)n1 | RPS6KA5 | enzyme activity, inhibitor | 10 µM | remaining activity | 89% |
| COc1cc2c(N3CCN(C(=O)Nc4ccc(OC(C)C)cc4)CC3)ncnc2cc1OCCCN1CCCCC1 | RPS6KA5 | cell-free assay | 0.5 µM | remaining signal | 109% |
| COc1cc2ncnc(Nc3ccc(Oc4ccccc4)c(C)c3C)c2cc1OC | RPS6KA5 | enzyme activity, inhibitor | 1 µM | inhibition | 2% |
| CC1=C(C#N)C(c2ccc3c(c2)c(NC(=O)c2ccccc2C)nn3C)C(C#N)=C(C)N1 | RPS6KA5 N-terminal kinase domain | cell-free assay, competition with immobilised ligand | 1 µM | remaining binding | 91% |
| Cc1ccc(NC(=O)c2ccc(C)c(C(F)(F)F)c2)cc1C#Cc1nn(C2CCC(O)CC2)c2ncnc(N)c12 (stereo not drawn) | RPS6KA5 | cell-free assay | 10 µM | remaining signal | 95% |
| CN(C)c1ncc(F)c(-c2cnn3ncccc23)n1 | RPS6KA5 C-terminal kinase domain | binding, competition with immobilised ligand | 1 µM | remaining binding | 89% |
| CCCOc1ccc(OC)c(F)c1C(=O)c1ccc(C(=O)N[C@@H]2CNC[C@H]2NC(=O)c2ccc3[nH]ncc3c2)cc1 | RPS6KA5 | enzyme activity, inhibitor | 10 µM | remaining activity | 2% |
| O=C(NC[C@@H]1[C@H]2CN(C(=O)OCc3cc(C(F)(F)F)cc(C(F)(F)F)c3)C[C@@H]12)c1ccc2[nH]nnc2c1 | RPS6KA5 N-terminal kinase domain | cell-free assay, competition with immobilised ligand | 1 µM | remaining binding | 100% |
| C=CC(=O)Nc1cc(Nc2nccc(Nc3cc(Cl)c(F)cc3C(C)(C)O)n2)c(OC)cc1N1CC[C@@H](N(C)C)C1 | RPS6KA5 | enzyme activity, inhibitor | 1 µM | inhibition | 26% |
| Cc1ccc(C(=O)Nc2ccc(CN3CCN(C)CC3)c(C(F)(F)F)c2)cc1C#Cc1cnc2cccnn12 | RPS6KA5 | enzyme activity, inhibitor | 23.5 nM | activity vs control | 96% |
| Cc1c(NC(=O)c2cc(C(N)=O)nc3cc(F)ccc23)c(C(F)(F)F)nn1Cc1ccc(C(C)(C)C)cc1 | RPS6KA5 C-terminal kinase domain | cell-free assay, competition with immobilised ligand | 1 µM | remaining binding | 89% |
| CNc1cccc2cc(C(=O)Nc3ccc(C(=O)O)cc3)c(=O)[nH]c12 | RPS6KA5 | enzyme activity, inhibitor | 10 µM | inhibition | -7.3% |
| CNC(=O)c1cc(Oc2ccc(NC(=O)Nc3ccc(Cl)c(C(F)(F)F)c3)cc2)ccn1 | RPS6KA5 | enzyme activity, inhibitor | 10 µM | inhibition | 8% |

| Structure (SMILES) | target | assay | setting | measurement | result |
| --- | --- | --- | --- | --- | --- |
| Nc1nc(Nc2ccccc2)sc1C(=O)c1c(F)cccc1F | RPS6KA5 | enzyme activity, inhibitor | 10 µM | remaining activity | 87% |
| CC(C)(C)c1nc2c(s1)c1nc(N)ncc1c1ccc(NS(=O)(=O)c3c(F)cccc3F)c(F)c12 | RPS6KA5 | enzyme activity, inhibitor, radiometric | 1 µM | remaining activity | 95% |
| CCCS(=O)(=O)Nc1ccc(F)c(C(=O)c2c[nH]c3ncc(-c4ccc(Cl)cc4)cc23)c1F | RPS6KA5 | enzyme activity, inhibitor | 1 µM | inhibition | < 10% |
| NS(=O)(=O)c1cc(NC(=O)Cc2ccccc2)ccc1Oc1cccc(Cl)c1 | RPS6KA5 N-terminal kinase domain | cell-free assay, competition with immobilised ligand | 1 µM | remaining binding | 71% |
| Oc1cccc(-c2nc(N3CCOCC3)c3oc4ncccc4c3n2)c1 | RPS6KA5 | cell-free assay | 0.5 µM | remaining signal | 86.5% |
| O=c1nc(-c2ccccn2)sc2ccccc12 | RPS6KA5 N-terminal kinase domain | binding, competition with immobilised ligand | 1 µM | remaining binding | 94% |
| COc1cc(Nc2cnc(C#N)c(O[C@H](C)CN(C)C)n2)ncc1-c1cnn(C)c1 | RPS6KA5 | enzyme activity, inhibitor, radiometric | 1 µM | remaining activity | 86% |
| C[C@@H]1CCN(c2nccc(-c3cnn4ncccc34)n2)C1 | RPS6KA5 C-terminal kinase domain | binding, competition with immobilised ligand | 1 µM | remaining binding | 100% |
| O=C(Nc1cnn(-c2csc(C(=O)NC3COC3)c2)c1)Nc1c(F)cccc1Cl | RPS6KA5 | enzyme activity, inhibitor | 5 µM | remaining activity | 104% |
| COc1cc(-c2cn(C3CCc4c(F)cccc4N(CC(F)(F)F)C3=O)nn2)ccc1-n1cnc(C)c1 (stereo not drawn) | RPS6KA5 N-terminal kinase domain | cell-free assay, competition with immobilised ligand | 1 µM | remaining binding | 100% |
| CC1CCCN1c1nccc(-c2cnn3ncccc23)n1 (stereo not drawn) | RPS6KA5 C-terminal kinase domain | binding, competition with immobilised ligand | 1 µM | remaining binding | 100% |
| CNCc1ccc(-c2cc(-c3nc(-c4ccc(S(=O)(=O)C(C)C)cc4)cnc3N)on2)cc1 | RPS6KA5 | enzyme activity, inhibitor | 0.4 µM | inhibition | 0% |
| Nc1ncnc2occ(-c3ccc(NC(=O)Nc4cc(C(F)(F)F)ccc4F)cc3)c12 | RPS6KA5 C-terminal kinase domain | cell-free assay, inhibitor | 20 µM | remaining signal | 23% |
| COc1cc(/C=C/C(=O)CC(=O)/C=C/c2ccc(O)c(OC)c2)ccc1O | RPS6KA5 | enzyme activity, inhibitor | 1 µM | activity vs control | 92% |
| N[C@@H]1CCN(c2nccc(-c3cnn4ncccc34)n2)C1 | RPS6KA5 N-terminal kinase domain | binding, competition with immobilised ligand | 1 µM | remaining binding | 94% |
| Oc1ccc(-c2nc(-c3ccncc3)c(-c3ccc(F)cc3)[nH]2)cc1 | RPS6KA5 | cell-free assay | 0.5 µM | remaining signal | 107% |
| O=C(NS(=O)(=O)c1ccc(NCC2CCOCC2)c([N+](=O)[O-])c1)c1ccc(N2CCN(Cc3ccc(C(F)(F)F)cc3-c3ccc(Cl)cc3)CC2)cc1Oc1cnc2[nH]ccc2c1 | RPS6KA5 N-terminal kinase domain | cell-free assay, competition with immobilised ligand | 1 µM | remaining binding | 97% |
| Cc1ccc(Nc2nccc(N(C)c3ccc4c(C)n(C)nc4c3)n2)cc1S(N)(=O)=O | RPS6KA5 | enzyme activity, inhibitor | 10 µM | inhibition | 36% |
